HUVEC inhibit: inhibitors of human endothelial cell proliferation. actives 1.1% (n = 86,000). viability, % at 10 µM (by protocol). HUVEC proliferation, CellTiter-Glo luminescence, 72 h; stronger effect = lower value. AID 648;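 active means viability at or below 30%; inactive means viability above 30%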
HCT116 PTEN-null: PTEN-deleted cell growth suppression; HCT116 PTEN-null viability, CellTiter-Glo, 60 h; stronger effect = lower value; viability, % at 10 µM; actives 1.2% (n = 140,000); AID 827;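 active means viability at or below a set limit, 4 SD under the median of all tested compounds, cut at about 3.7% in these data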;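 further: PTEN knockout HCT116 line with beta catenin targeted HCT116 as companion control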
H69AR growth 86K: blocks growth of human H69AR lung tumor cells; H69AR lung tumor viability, ATP luminescence, 72 h; stronger effect = lower value; actives 6% (n = 85,000); viability, % at 10 µM;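 active means viability at or below 40%; inactive means viability above 40%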;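 further: multidrug resistant small cell line overexpressing MRP-1 efflux transporter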
Candida biofilm: kills Candida albicans biofilms. C. albicans biofilm + clotrimazole, Alamar Blue. inhibition, % at 6 µM. actives 0.14% (n = 85,000);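 active means inhibition above 20%; inactive means inhibition below 20%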;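 further: preformed 24 hr biofilms exposed to compound for 48 hr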
HCT116 bCat-KO: beta-catenin-lacking colon tumor cell growth suppression. HCT116 beta-catenin knockout viability, CellTiter-Glo, 60 h; stronger effect = lower value. viability, % at 10 µM. actives 1.5% (n = 140,000). AID 818;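 active means viability at or under a set limit, the compound median less 4 SD, cut at about 6% in these data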
Fibroblast inh: blocks proliferation of human lung fibroblasts | AID 719 | actives 1.1% (n = 85,000) | LL 47 human lung fibroblast viability, ATP luminescence; stronger effect = lower value | viability, % at 10 µM;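 active means viability at or below 50% in the single dose screen; inactive means viability above 50%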;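 further: compound exposure lasted 72 h before the ATP readout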
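Test system: LL 47 human lung fibroblasts; Quantity: 1,150 cells/well; Buffer or medium: IMEM plus 15% FBS; Dosing: tenfold compound dosing solution, DMSO at 0.1%; Timing: overnight cell rest, 72 h compound treatment at 37 °C; Detection: ATP-based CellTiter-Glo luminescent readout; Read-out basis: viability percentage against median untreated-cell control; Controls: cell-only wells, no compound.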
Numbers stand for hits. This excerpt belongs to a sample that is enriched for hits.

For CC1CCc2c(sc3nc(SCC(=O)NCc4ccco4)nc(N)c23)C1 (stereo not given) the results were HUVEC inhibit inactive, HCT116 PTEN-null inactive, H69AR growth 86K 35, Candida biofilm inactive, HCT116 bCat-KO inactive and Fibroblast inh inactive.
Screening CN(C)/N=C/C=C1\CC/C(=C\c2ccc(Br)cc2)C1=O returned HUVEC inhibit inactive, HCT116 PTEN-null inactive, H69AR growth 86K 24, Candida biofilm inactive, HCT116 bCat-KO inactive and Fibroblast inh inactive.
For CC(NC(=O)Cn1ncc(Cl)c(Cl)c1=O)C12CC3CC(CC(C3)C1)C2 (stereo not given) the results were HCT116 PTEN-null 1.4 and HCT116 bCat-KO 1.2.
CCCC1(c2ccccc2)NC(=O)N(CC(=O)Nc2sc(-c3ccccc3)cc2C(=O)OCC)C1=O (stereo not given) was read as HUVEC inhibit 22, HCT116 PTEN-null inactive, H69AR growth 86K 34, Candida biofilm inactive, HCT116 bCat-KO inactive and Fibroblast inh 22.
CCOC(=O)c1c(NC(=O)c2ccc(-n3cnnn3)cc2)sc2c1CCCC2 was read as HUVEC inhibit inactive, HCT116 PTEN-null inactive, H69AR growth 86K 2.1, Candida biofilm inactive and HCT116 bCat-KO 3.4.
Screening N#CC(C#N)=C1C=CC=CN1/C(=C\c1ccco1)C(=O)c1ccc(Br)cc1 returned HCT116 PTEN-null inactive and HCT116 bCat-KO inactive.
`CC(NC(=O)CN1C(=O)NC(Cc2ccccc2)(Cc2ccccc2)C1=O)C12CC3CC(CC(C3)C1)C2` (stereo not given) gave HUVEC inhibit inactive, HCT116 PTEN-null inactive, H69AR growth 86K 6.3, Candida biofilm inactive, HCT116 bCat-KO inactive and Fibroblast inh inactive.
`CC1=C(C(=O)OCc2ccc3c(c2)OCO3)C(c2ccc(Cl)cc2)NC(=O)N1` (stereo not given) gave HUVEC inhibit 27, HCT116 PTEN-null inactive, H69AR growth 86K 29, Candida biofilm inactive, HCT116 bCat-KO inactive and Fibroblast inh inactive.
For c1ccc(CN2CCN(c3ncnc4c3[nH]c3ccccc34)CC2)cc1 the results were HUVEC inhibit inactive, HCT116 PTEN-null inactive, H69AR growth 86K inactive, Candida biofilm inactive, HCT116 bCat-KO 3.9 and Fibroblast inh inactive.
For Nc1n[nH]c(-c2ccccc2)c1-c1ccccc1 the results were HUVEC inhibit inactive, HCT116 PTEN-null inactive, H69AR growth 86K inactive, Candida biofilm inactive, HCT116 bCat-KO inactive and Fibroblast inh inactive.
Screening CCn1c2c(c3cc(Br)ccc31)CCC/C2=N\O returned HUVEC inhibit inactive, HCT116 PTEN-null inactive, H69AR growth 86K inactive, Candida biofilm inactive, HCT116 bCat-KO inactive and Fibroblast inh inactive.
For O=C1NCCCC2c3cc(O)c4ccccc4c3OC12N1CCCCC1 (stereo not given) the results were HUVEC inhibit 3.4, HCT116 PTEN-null inactive, H69AR growth 86K 20, Candida biofilm inactive, HCT116 bCat-KO inactive and Fibroblast inh inactive.
O=[N+]([O-])c1ccc(Oc2cccc(F)c2)c2ccncc12 was read as HUVEC inhibit inactive, HCT116 PTEN-null inactive, H69AR growth 86K 34, Candida biofilm inactive, HCT116 bCat-KO inactive and Fibroblast inh inactive.
O=C(NCc1ccco1)c1ccc(S(=O)(=O)N2CCCc3ccccc32)cc1 was read as HUVEC inhibit inactive, HCT116 PTEN-null inactive, H69AR growth 86K 31, Candida biofilm inactive, HCT116 bCat-KO inactive and Fibroblast inh inactive.
Screening COc1ccc(S(=O)(=O)NNC(=O)c2cc3ccccc3o2)cc1 returned HCT116 PTEN-null inactive and HCT116 bCat-KO inactive.
For CC1(C)Cc2c(sc3c2c2ncnn2c2nnc(SCC(=O)NCc4ccco4)n32)CO1 the results were HUVEC inhibit inactive, HCT116 PTEN-null inactive, H69AR growth 86K inactive, Candida biofilm inactive, HCT116 bCat-KO inactive and Fibroblast inh inactive.
Screening O=C(OCC#CCSc1nc2ccccc2o1)c1ccco1 returned HUVEC inhibit inactive, HCT116 PTEN-null inactive, H69AR growth 86K inactive, Candida biofilm inactive, HCT116 bCat-KO inactive and Fibroblast inh inactive.
CCOC(=O)Cc1c(C)nc2c(-c3ccccc3)c(C)[nH]n2c1=O was read as HUVEC inhibit inactive, HCT116 PTEN-null inactive, H69AR growth 86K inactive, Candida biofilm inactive, HCT116 bCat-KO inactive and Fibroblast inh inactive.
CCOC(=O)N1CCN(C(=O)c2ccc(C)c(S(=O)(=O)Nc3ccccc3)c2)CC1 was read as HUVEC inhibit inactive, HCT116 PTEN-null inactive, H69AR growth 86K 35.8, Candida biofilm inactive, HCT116 bCat-KO inactive and Fibroblast inh inactive.
C#CCn1c(=NC(=O)c2ccc(Br)s2)sc2cccc(OC)c21 was read as HUVEC inhibit inactive, HCT116 PTEN-null inactive, H69AR growth 86K 2.6, Candida biofilm inactive, HCT116 bCat-KO inactive and Fibroblast inh 38.
For CC(C)CN(CC(C)C)C(=O)C12CCC(C)(C(=O)C1)C2(C)C (stereo not given) the results were HUVEC inhibit inactive, HCT116 PTEN-null inactive, H69AR growth 86K inactive, Candida biofilm inactive, HCT116 bCat-KO inactive and Fibroblast inh inactive.
For O=C(N/N=C/c1coc2ccccc2c1=O)c1cn(-c2ccccc2)nc1-c1ccc(F)cc1 the results were HCT116 PTEN-null inactive and HCT116 bCat-KO inactive.
For CCOC(=O)CSc1nnc(-c2ccccc2NC(=O)c2ccccc2)o1 the results were HUVEC inhibit inactive, HCT116 PTEN-null inactive, H69AR growth 86K inactive, Candida biofilm inactive, HCT116 bCat-KO inactive and Fibroblast inh inactive.
`O=c1[nH]c(CN2CCN(C/C=C/c3ccccc3)CC2)nc2cc(Cl)ccc12` gave HUVEC inhibit 28, HCT116 PTEN-null inactive, H69AR growth 86K inactive, Candida biofilm inactive, HCT116 bCat-KO inactive and Fibroblast inh inactive.
`CCCNC(=O)COC(=O)c1ccccc1OCc1ccc(Cl)cc1` gave HCT116 PTEN-null inactive and HCT116 bCat-KO inactive.
For O=C(Nc1ccccc1-c1nc2ccccc2[nH]1)c1sc2ccccc2c1Cl the results were HCT116 PTEN-null 1.9 and HCT116 bCat-KO 4.0.
CCOC(=O)c1ccc(NC(=O)Cn2ncc(Cl)c(Cl)c2=O)cc1 was read as HCT116 PTEN-null 1.8 and HCT116 bCat-KO 1.7.
Screening COc1cc(-c2nc3cnccn3c2Nc2ccc(C)cc2)ccc1O returned HUVEC inhibit inactive, HCT116 PTEN-null inactive, H69AR growth 86K inactive, Candida biofilm inactive, HCT116 bCat-KO inactive and Fibroblast inh inactive.
For CN1CCN(C(=O)C(C(=O)c2ccc(F)cc2)n2ccccc2=O)CC1 (stereo not given) the results were HUVEC inhibit inactive, HCT116 PTEN-null inactive, H69AR growth 86K inactive, Candida biofilm inactive, HCT116 bCat-KO inactive and Fibroblast inh inactive.
`Cc1ccc(C(=O)n2nc(-c3ccccc3)nc2NCc2ccco2)cc1` gave HUVEC inhibit inactive, HCT116 PTEN-null inactive, H69AR growth 86K inactive, Candida biofilm inactive, HCT116 bCat-KO inactive and Fibroblast inh inactive.
For COc1cccc(-c2cc(C(=O)NCCCn3ccnc3)c3ccccc3n2)c1 the results were HCT116 PTEN-null inactive and HCT116 bCat-KO inactive.
For Cc1cnc(-c2nnc(N(C)C(=O)c3ccncc3)s2)cn1 the results were HUVEC inhibit inactive, H69AR growth 86K inactive, Candida biofilm inactive and Fibroblast inh inactive.
`COc1ccc(Cn2c3nc4ccccc4nc3c3c(=O)n(Cc4ccco4)cnc32)cc1` gave HUVEC inhibit inactive, H69AR growth 86K inactive, Candida biofilm inactive and Fibroblast inh inactive.
Screening COc1ccccc1Nc1nnc(SCC(=O)c2cc(C)n(CC3CCCO3)c2C)s1 (stereo not given) returned HUVEC inhibit inactive, HCT116 PTEN-null inactive, H69AR growth 86K 38, Candida biofilm inactive, HCT116 bCat-KO inactive and Fibroblast inh inactive.
Screening c1ccc(-c2nc(NC3CC3)nc(-n3ccnc3)n2)cc1 returned HUVEC inhibit inactive, HCT116 PTEN-null inactive, H69AR growth 86K inactive, Candida biofilm inactive, HCT116 bCat-KO inactive and Fibroblast inh inactive.
For O=c1[nH]cc(COCc2ccccc2)c(=O)[nH]1 the results were HUVEC inhibit inactive, HCT116 PTEN-null inactive, H69AR growth 86K inactive, Candida biofilm inactive, HCT116 bCat-KO 2.6 and Fibroblast inh inactive.

Source: PubChem BioAssay (several laboratories)
